Measured values of several laboratories.
Lines come from different studies, so protocols differ.
NPSR1: Neuropeptide S receptor (NPSR1, Homo sapiens, UniProt Q6W5P4)
Fructose-1,6-bisphosphatase 1: Fructose-1,6-bisphosphatase 1 (Mus musculus, UniProt Q9QXD6)
TPR: Trypanothione reductase (TPR, Trypanosoma cruzi, UniProt P28593)
Dual specificity calcium/calmodulin-dependent 3',5'-cyclic nucleotide phosphodiesterase 1B: Dual specificity calcium/calmodulin-dependent 3',5'-cyclic nucleotide phosphodiesterase 1B (Homo sapiens, UniProt Q01064)
PTPN12: Tyrosine-protein phosphatase non-receptor type 12 (PTPN12, Homo sapiens, UniProt Q05209)
Aldo-keto reductase family 1 member A1: Aldo-keto reductase family 1 member A1 (Rattus norvegicus, UniProt P51635)
GRM3: Metabotropic glutamate receptor 3 (GRM3, Homo sapiens, UniProt Q14832)
SLC6A2: Sodium-dependent noradrenaline transporter (SLC6A2, Homo sapiens, UniProt P23975)

| Compound | target | assay | setting | IC50 [µM] |
| --- | --- | --- | --- | --- |
| COc1ccc(-n2cnc3c(c2=N)C(c2cccc(OC)c2)c2c(ccc4ccccc24)O3)cc1 (centres unmarked) | NPSR1 | calcium signal, antagonist | – | 4.38 |
| O=P(O)(O)OC[C@H]1O[C@@](CO)(OP(=O)(O)O)[C@@H](O)[C@@H]1O | Fructose-1,6-bisphosphatase 1 | enzyme activity, inhibitor | – | 1.69 |
| NCCCc1ccccc1 | TPR | enzyme activity, inhibitor, absorbance | – | > 100 |
| O=S1(=O)O[C@@H]2[C@H](O)[C@@H](O)[C@H](O)[C@@H](CO)[C@@H]2O1 | bglA (Thermotoga maritima, UniProt Q08638) | enzyme activity, inhibitor | pH 6.8, with preincubation | > 100 |
| N=c1n(CCN2CCCCC2)c2ccccc2n1CC(O)c1ccc(Cl)c(Cl)c1 (centres unmarked) | TPR | enzyme activity, inhibitor | – | ≤ 10 |
| COc1cccc(C2c3c(ncn(-c4ccccc4C)c3=N)Oc3ccc4ccccc4c32)c1 (centres unmarked) | NPSR1 | cAMP, antagonist, TR-FRET | – | 9.72 |
| COc1ccc(C2=NN(C3CCCCCC3)C(=O)[C@@H]3CC=CC[C@H]23)cc1-c1ccc(C(N)=O)cc1 (relative stereo) | Dual specificity calcium/calmodulin-dependent 3',5'-cyclic nucleotide phosphodiesterase 1B | enzyme activity, inhibitor | – | > 10 |
| CC(C)Cc1sc(N)nc1-c1ccc(P(=O)(O)O)o1 | Fructose-1,6-bisphosphatase 1 | enzyme activity, inhibitor | – | 0.3 |
| CCN(CC)C(=S)SSC(=S)N(CC)CC | PTPN12 | enzyme activity, inhibitor, fluorescence | – | > 500 |
| Nc1ncnc2c1C(c1ccccc1)c1c(ccc3ccccc13)O2 (centres unmarked) | NPSR1 | cAMP, antagonist, TR-FRET | – | 7.72 |
| CCN(CC)CCn1c(=N)n(CC(O)c2ccc(Cl)c(Cl)c2)c2ccccc21 (centres unmarked) | TPR | enzyme activity, inhibitor | – | ≤ 10 |
| COc1ccc2nc(/N=C3/NC(=O)C(=Cc4ccc(Cl)cc4)S3)sc2c1 | Aldo-keto reductase family 1 member A1 | enzyme activity, inhibitor, absorbance | pH 7.2 | 18.3 |
| COc1ccc(-c2cc(C(N)=O)ncc2OCc2noc(C)n2)c(F)c1 | GRM3 | ion flux, antagonist | – | > 10 |
| O=C1c2ccccc2C(=O)c2c(O)c(O)cc(O)c21 | PTPN12 | enzyme activity, inhibitor | – | 5 |
| Cc1ccc(OCC(O)Cn2c(=N)n(CCN3CCCCC3)c3ccccc32)cc1 (centres unmarked) | TPR | enzyme activity, inhibitor | – | ≤ 10 |
| Clc1ccc(C(c2ccccc2)c2nnnn2CCCCN2CCN(CC=Cc3ccccc3)CC2)cc1 (centres unmarked) | SLC6A2 | transporter uptake, inhibitor | – | 0.985 |
| COc1cccc(C2c3c(ncn(-c4cccc(C)c4)c3=N)Oc3ccc4ccccc4c32)c1 (centres unmarked) | NPSR1 | calcium signal, antagonist | – | 4.38 |
| COc1ccc(-c2cc(C(N)=O)ncc2OCc2cnc(OC)nc2)c(F)c1 | GRM3 | ion flux, antagonist | – | > 10 |
| O=C(O)c1cc(O)c2c(c1)[C@H]([C@H]1c3cc(C(=O)O)cc(O)c3C(=O)c3c(O[C@@H]4O[C@H](CO)[C@@H](O)[C@H](O)[C@H]4O)cccc31)c1cccc(O[C@@H]3O[C@H](CO)[C@@H](O)[C@H](O)[C@H]3O)c1C2=O | PTPN12 | enzyme activity, inhibitor, fluorescence | – | 0.4 |
| N=c1n(CCOc2ccccc2)c2ccccc2n1CCN1CCCCC1 | TPR | enzyme activity, inhibitor | – | ≤ 10 |
| CN1c2c(nc(N)[nH]c2=O)NC[C@@H]1CNc1ccc(C(=O)N[C@@H](CCC(=O)O)C(=O)O)cc1 | Folate receptor beta (FOLR2, Homo sapiens, UniProt P14207) | cell-free assay, ELISA | – | 0.196 |
| COc1ccc(-c2cc(C(N)=O)ncc2OCc2cn(C)cn2)c(F)c1 | GRM3 | ion flux, antagonist | – | > 10 |
| N=c1n(CCN2CCCCC2)c2ccccc2n1CC(O)COc1ccc(Cl)cc1Cl (centres unmarked) | TPR | enzyme activity, inhibitor | – | ≤ 10 |
| O=C(Nc1ccn(Cc2ccc(O)cc2C(F)(F)F)n1)c1c(F)cccc1F | Short transient receptor potential channel 3 (TRPC3, Homo sapiens, UniProt Q13507) | ion current, inhibitor | – | > 10 |
| COc1ccc2nc(/N=C3/NC(=O)C(=Cc4ccccc4)S3)sc2c1 | Aldo-keto reductase family 1 member A1 | enzyme activity, inhibitor, absorbance | pH 7.2 | > 50 |
| O=C(Oc1cc(O)cc2c1C[C@@H](OC(=O)c1cc(O)c(O)c(O)c1)[C@@H](c1cc(O)c(O)c(O)c1)O2)c1cc(O)c(O)c(O)c1 | PTPN12 | enzyme activity, inhibitor, fluorescence | – | 0.02 |
| Clc1ccc(C(c2ccccc2)c2nnnn2CCCCN2CCC(Cc3ccc(Cl)c(Cl)c3)CC2)cc1 (centres unmarked) | SLC6A2 | transporter uptake, inhibitor | – | 0.78 |

| Compound | target | assay | setting | IC50 [µM] |
| --- | --- | --- | --- | --- |
| O=C1c2ccccc2-c2cccc3cccc1c23 | PTPN12 | enzyme activity, inhibitor, fluorescence | – | > 150 |
| OC(c1ccccc1)c1ccccc1 | TPR | enzyme activity, inhibitor, absorbance | – | > 100 |
| Cc1ccc(C(=O)Nc2ccc(S(=O)(=O)O)c3cc(S(=O)(=O)O)cc(S(=O)(=O)O)c23)cc1NC(=O)c1cccc(NC(=O)Nc2cccc(C(=O)Nc3cc(C(=O)Nc4ccc(S(=O)(=O)O)c5cc(S(=O)(=O)O)cc(S(=O)(=O)O)c45)ccc3C)c2)c1 | PTPN12 | enzyme activity, inhibitor | – | 11 |
| Fc1ccc(C(c2ccc(F)cc2)c2nnnn2CCCCN2CCN(Cc3ccccc3)CC2)cc1 | SLC6A2 | transporter uptake, inhibitor | – | 0.16 |
| COc1ccc(-c2cc(C(N)=O)ncc2OCc2ccncc2)c(F)c1 | GRM3 | ion flux, antagonist | – | > 10 |
| ClCCOC1c2ccccc2CCc2ccccc21 | TPR | enzyme activity, inhibitor, absorbance | – | 29.7 |
| COc1cccc(C2c3c(ncn(-c4ccccn4)c3=N)Oc3ccc4ccccc4c32)c1 (centres unmarked) | NPSR1 | calcium signal, antagonist | – | 5.51 |
| COc1cc(/C=C2\SC(=O)NC2=O)cc(F)c1OCCNc1nc2c(cnn2C2CCCC2)c(=O)[nH]1 | Dual specificity calcium/calmodulin-dependent 3',5'-cyclic nucleotide phosphodiesterase 1B | enzyme activity, inhibitor | – | 0.0151 |
| NC(=O)c1cccc(-c2cccc(OC(=O)NC3CCCCC3)c2)c1 | Cocaine esterase (CES2, Homo sapiens, UniProt O00748) | enzyme activity, inhibitor | – | 0.072 |
| c1ccc(CCCN2CCNCC2)cc1 | TPR | enzyme activity, inhibitor, absorbance | – | 34.5 |
| COc1cccc(C2c3c(ncn(-c4cccc(C#N)c4)c3=N)Oc3ccc4ccccc4c32)c1 (centres unmarked) | NPSR1 | cAMP, antagonist, TR-FRET | – | 19.4 |
| CC(=O)N[C@@H](Cc1c[nH]c2ccccc12)C(=O)N[C@@H](CCC(=O)C=[N+]=[N-])C(=O)OC(C)C | Glutaminase kidney isoform, mitochondrial (GLS, Homo sapiens, UniProt O94925) | enzyme activity, inhibitor, radiometric | – | > 1000 |
| COc1cccc(C2c3c(ncn(-c4ccncc4)c3=N)Oc3ccc4ccccc4c32)c1 (centres unmarked) | NPSR1 | cAMP, antagonist, TR-FRET | – | 19.4 |
| Cc1cnc(-c2ccc(-c3ccc(NC(=O)Nc4c(F)cc(F)cc4F)cc3F)c3c2C(=O)NC3)[nH]1 | Serine/threonine-protein kinase/endoribonuclease IRE2 (ERN2, Homo sapiens, UniProt Q76MJ5) | enzyme activity, inhibitor | – | 0.0148 |
| CO/N=C(\C(=O)N[C@@H]1C(=O)N2C(C(=O)O)=C(COC(C)=O)CS[C@H]12)c1csc(N)n1 | PTPN12 | enzyme activity, inhibitor, fluorescence | – | 70 |
| Fc1ccc(C(c2ccc(F)cc2)c2nnnn2CCCCN2CCC(Cc3ccc(Cl)c(Cl)c3)CC2)cc1 | SLC6A2 | transporter uptake, inhibitor | – | 0.521 |
| O=S(=O)(Nc1nc2cc(Cl)ccc2o1)c1cc(Cl)ccc1Cl | Fructose-1,6-bisphosphatase 1 | enzyme activity, inhibitor | – | 4.58 |
| CCCc1ccccc1 | TPR | enzyme activity, inhibitor, absorbance | – | > 100 |
| COc1ccc2c(Oc3ccc4c(C(=O)Nc5ccccc5N)cccc4c3)ccnc2c1 | Fibroblast growth factor receptor 1 (FGFR1, Homo sapiens, UniProt P11362) | enzyme activity, inhibitor | – | > 0.5 |
| C1CNCCN1 | TPR | enzyme activity, inhibitor, absorbance | – | > 100 |
| Clc1ccc(C(c2ccccc2)c2nnnn2CCCCN2CCC(CCCc3ccccc3)CC2)cc1 (centres unmarked) | SLC6A2 | transporter uptake, inhibitor | – | 0.232 |
| COc1ccc2nc(/N=C3/NC(=O)C(=Cc4ccc(O)c(OC)c4)S3)sc2c1 | Aldo-keto reductase family 1 member A1 | enzyme activity, inhibitor, absorbance | pH 7.2 | 0.61 |
| COc1cccc(C2c3c(ncn(-c4ccccc4-c4ccccc4)c3=N)Oc3ccc4ccccc4c32)c1 (centres unmarked) | NPSR1 | cAMP, antagonist, TR-FRET | – | 38.7 |
| COc1ccc(-c2nsc(NC(=O)[C@@H]3C[C@H]3C)c2C)cc1 | GRM3 | calcium signal, antagonist | – | > 12.5 |
| CN1CCN(c2ccc(Nc3ncc4cc(C#N)c(=O)n(C5CCCC5)c4n3)cc2)CC1 | Fibroblast growth factor receptor 4 (FGFR4, Homo sapiens, UniProt P22455) | enzyme activity, inhibitor | – | 1.53 |
| Cn1ccc(COc2cnc(C(N)=O)cc2-c2ccc(F)cc2)n1 | GRM3 | ion flux, antagonist | – | > 10 |
